Experimental data: ChEMBL document CHEMBL3407460, “Synthesis of novel thiazole-based 8,9-dihydro-7H-pyrimido[4,5-b][1,4]diazepines as potential antitumor and antifungal agents” (2015)

Assays:
Assay type in all cases: functional
Candida albicans [1] = experiment: Antifungal activity against Candida albicans ATCC 10231 assessed as growth inhibition at 250 ug/ml after 48 hrs by broth microdilution method; details: ATCC 10231, 48 h
Outline: (§1)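 CLSI M27-A3 broth microdilution in RPMI-1640. Compound stocks were made in DMSO (final at most 1%) and tested at final levels of 250 to 0.98. Inoculum was 1–5 × 10^3 CFU/mL, incubated 48 h at 30 °C in a moist, dark chamber. Growth and sterility control wells were included.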

Cryptococcus neoformans [2] = experiment: Antifungal activity against Cryptococcus neoformans ATCC 32264 assessed as growth inhibition at 125 ug/ml after 48 hrs by broth microdilution method; details: ATCC 32264, 48 h; outline: as §1
Cryptococcus neoformans [3] = experiment: Antifungal activity against Cryptococcus neoformans ATCC 32264 assessed as growth inhibition at 3.9 ug/ml after 48 hrs by broth microdilution method; details: ATCC 32264, 48 h; outline: as §1
Cryptococcus neoformans [4] = experiment: Antifungal activity against Cryptococcus neoformans ATCC 32264 assessed as growth inhibition at 250 ug/ml after 48 hrs by broth microdilution method; details: ATCC 32264, 48 h; outline: as §1
Cryptococcus neoformans [5] = experiment: Antifungal activity against Cryptococcus neoformans ATCC 32264 assessed as growth inhibition at 7.81 ug/ml after 48 hrs by broth microdilution method; details: ATCC 32264, 48 h; outline: as §1
Candida albicans [6] = experiment: Antifungal activity against Candida albicans ATCC 10231 assessed as growth inhibition at 62.5 ug/ml after 48 hrs by broth microdilution method; details: ATCC 10231, 48 h; outline: as §1
Cryptococcus neoformans [7] = experiment: Antifungal activity against Cryptococcus neoformans ATCC 32264 assessed as growth inhibition at 15.62 ug/ml after 48 hrs by broth microdilution method; details: ATCC 32264, 48 h; outline: as §1
Candida albicans [8] = experiment: Antifungal activity against Candida albicans ATCC 10231 assessed as growth inhibition at 31.25 ug/ml after 48 hrs by broth microdilution method; details: ATCC 10231, 48 h; outline: as §1
Candida albicans [9] = experiment: Antifungal activity against Candida albicans ATCC 10231 assessed as growth inhibition at 15.62 ug/ml after 48 hrs by broth microdilution method; details: ATCC 10231, 48 h; outline: as §1
Cryptococcus neoformans [10] = experiment: Antifungal activity against Cryptococcus neoformans ATCC 32264 assessed as growth inhibition at 31.25 ug/ml after 48 hrs by broth microdilution method; details: ATCC 32264, 48 h; outline: as §1
Candida albicans [11] = experiment: Antifungal activity against Candida albicans ATCC 10231 assessed as growth inhibition at 125 ug/ml after 48 hrs by broth microdilution method; details: ATCC 10231, 48 h; outline: as §1
Candida albicans [12] = experiment: Antifungal activity against Candida albicans ATCC 10231 assessed as growth inhibition at 7.81 ug/ml after 48 hrs by broth microdilution method; details: ATCC 10231, 48 h; outline: as §1
Candida albicans [13] = experiment: Antifungal activity against Candida albicans ATCC 10231 assessed as growth inhibition at 3.9 ug/ml after 48 hrs by broth microdilution method; details: ATCC 10231, 48 h; outline: as §1
Cryptococcus neoformans [14] = experiment: Antifungal activity against Cryptococcus neoformans ATCC 32264 assessed as growth inhibition at 62.5 ug/ml after 48 hrs by broth microdilution method; details: ATCC 32264, 48 h; outline: as §1
Cryptococcus neoformans [15] = experiment: Antifungal activity against Cryptococcus neoformans IM 052470 clinical isolate after 48 hrs by broth microdilution method; details: IM 052470, 48 h
Outline: (§2)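 Clinical isolates from the Malbrán Institute were grown on Sabouraud-chloramphenicol agar for 48 h at 30 °C, kept on Sabouraud-dextrose agar and subcultured every 15 days. Endpoints MIC100, MIC80 and MIC50 were taken from % inhibition dose-response curves.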

Cryptococcus neoformans [16] = experiment: Antifungal activity against Cryptococcus neoformans IM 972724 clinical isolate after 48 hrs by broth microdilution method; details: IM 972724, 48 h
Outline: as §2, with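 “days. M27-A3 RPMI-1640 microdilution used 1–5 × 10^3 CFU/mL, 48 h at 30 °C, OD405 read, triplicate.” for “days.”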

Cryptococcus neoformans [17] = experiment: Antifungal activity against Cryptococcus neoformans IM 961951 clinical isolate after 48 hrs by broth microdilution method; details: IM 961951, 48 h
Outline: as §2, with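 “days. M27-A3 RPMI-1640 microdilution used 1–5 × 10^3 CFU/mL, 48 h at 30 °C, OD405 read, triplicate.” for “days.”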

Cryptococcus neoformans [18] = experiment: Antifungal activity against Cryptococcus neoformans IM 983040 clinical isolate after 48 hrs by broth microdilution method; details: IM 983040, 48 h
Outline: as §2, with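 “days. M27-A3 RPMI-1640 microdilution used 1–5 × 10^3 CFU/mL, 48 h at 30 °C, OD405 read, triplicate.” for “days.”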

Cryptococcus neoformans [19] = experiment: Antifungal activity against Cryptococcus neoformans IM 983036 clinical isolate after 48 hrs by broth microdilution method; details: IM 983036, 48 h
Outline: as §2, with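 “days. M27-A3 RPMI-1640 microdilution used 1–5 × 10^3 CFU/mL, 48 h at 30 °C, OD405 read, triplicate.” for “days.”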

Cryptococcus neoformans [20] = experiment: Antifungal activity against Cryptococcus neoformans IM 031631 clinical isolate after 48 hrs by broth microdilution method; details: IM 031631, 48 h
Outline: as §2, with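 “days. M27-A3 RPMI-1640 microdilution used 1–5 × 10^3 CFU/mL, 48 h at 30 °C, OD405 read, triplicate.” for “days.”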

Cryptococcus neoformans [21] = experiment: Antifungal activity against Cryptococcus neoformans IM 042074 clinical isolate after 48 hrs by broth microdilution method; details: IM 042074, 48 h
Outline: as §2, with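 “days. M27-A3 RPMI-1640 microdilution used 1–5 × 10^3 CFU/mL, 48 h at 30 °C, OD405 read, triplicate.” for “days.”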

Cryptococcus neoformans [22] = experiment: Antifungal activity against Cryptococcus neoformans IM 972751 clinical isolate after 48 hrs by broth microdilution method; details: IM 972751, 48 h
Outline: as §2, with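 “days. M27-A3 RPMI-1640 microdilution used 1–5 × 10^3 CFU/mL, 48 h at 30 °C, OD405 read, triplicate.” for “days.”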

Cryptococcus neoformans [23] = experiment: Antifungal activity against Cryptococcus neoformans IM 00319 clinical isolate after 48 hrs by broth microdilution method; details: IM 00319, 48 h; outline: as §2
Cryptococcus neoformans [24] = experiment: Antifungal activity against Cryptococcus neoformans IM 031706 clinical isolate after 48 hrs by broth microdilution method; details: IM 031706, 48 h; outline: as §2
Cryptococcus neoformans [25] = experiment: Antifungal activity against Cryptococcus neoformans ATCC 32264 after 48 hrs by broth microdilution method; details: ATCC 32264, 48 h

Nc1nc(N)c2c(n1)NC(c1sc(Cl)nc1Cl)CC(c1ccc3c(c1)OCO3)=N2 (configuration not stated)
7.07%: inhibition at 31.25 µg/mL (Cryptococcus neoformans [10])
36.9%: inhibition at 125 µg/mL (Cryptococcus neoformans [2])
24.3%: inhibition at 31.25 µg/mL (Candida albicans [8])
19.5%: inhibition at 62.5 µg/mL (Cryptococcus neoformans [14])
0%: inhibition at 3.9 µg/mL (Cryptococcus neoformans [3]) | inhibition at 15.62 µg/mL (Candida albicans [9]) | inhibition at 7.81 µg/mL (Candida albicans [12]) | inhibition at 3.9 µg/mL (Candida albicans [13])
48.1%: inhibition at 125 µg/mL (Candida albicans [11])
3.92%: inhibition at 7.81 µg/mL (Cryptococcus neoformans [5])
5.35%: inhibition at 15.62 µg/mL (Cryptococcus neoformans [7])
56.8%: inhibition at 250 µg/mL (Candida albicans [1])
58.5%: inhibition at 250 µg/mL (Cryptococcus neoformans [4])
41.6%: inhibition at 62.5 µg/mL (Candida albicans [6])

Nc1nc(N)c2c(n1)NC(c1sc(Cl)nc1Cl)CC(c1ccccc1)=N2 (configuration not stated)
0%: inhibition at 3.9 µg/mL (Cryptococcus neoformans [3]) | inhibition at 7.81 µg/mL (Cryptococcus neoformans [5])
15.6 µg/mL: MIC50 (Cryptococcus neoformans [16]) | MIC50 (Cryptococcus neoformans [17]) | MIC50 (Cryptococcus neoformans [19]) | MIC50 (Cryptococcus neoformans [21]) | MIC50 (Cryptococcus neoformans [25])
21.8%: inhibition at 62.5 µg/mL (Cryptococcus neoformans [14])
62.5 µg/mL: MFC (Cryptococcus neoformans [15]) | MIC (Cryptococcus neoformans [15]; read-out: MIC100) | MFC (Cryptococcus neoformans [18]) | MFC (Cryptococcus neoformans [20]) | MIC (Cryptococcus neoformans [20]; read-out: MIC100) | MFC (Cryptococcus neoformans [21]) | MFC (Cryptococcus neoformans [22]) | MIC (Cryptococcus neoformans [22]; read-out: MIC100) | MFC (Cryptococcus neoformans [23]) | MIC (Cryptococcus neoformans [23]; read-out: MIC100) | MFC (Cryptococcus neoformans [24]) | MIC (Cryptococcus neoformans [24]; read-out: MIC100)
100%: inhibition at 250 µg/mL (Candida albicans [1]) | inhibition at 250 µg/mL (Cryptococcus neoformans [4]) | inhibition at 62.5 µg/mL (Candida albicans [6]) | inhibition at 31.25 µg/mL (Candida albicans [8]) | inhibition at 125 µg/mL (Candida albicans [11])
7%: inhibition at 31.25 µg/mL (Cryptococcus neoformans [10])
7.8 µg/mL: MIC50 (Cryptococcus neoformans [15]) | MIC50 (Cryptococcus neoformans [18])
31.2 µg/mL: MIC80 (Cryptococcus neoformans [15]) | MFC (Cryptococcus neoformans [16]) | MIC80 (Cryptococcus neoformans [16]) | MIC (Cryptococcus neoformans [16]; read-out: MIC100) | MFC (Cryptococcus neoformans [17]) | MIC80 (Cryptococcus neoformans [17]) | MIC (Cryptococcus neoformans [17]; read-out: MIC100) | MIC80 (Cryptococcus neoformans [18]) | MIC (Cryptococcus neoformans [18]; read-out: MIC100) | MFC (Cryptococcus neoformans [19]) | MIC80 (Cryptococcus neoformans [19]) | MIC (Cryptococcus neoformans [19]; read-out: MIC100) | MIC50 (Cryptococcus neoformans [20]) | MIC80 (Cryptococcus neoformans [20]) | MIC80 (Cryptococcus neoformans [21]) | MIC (Cryptococcus neoformans [21]; read-out: MIC100) | MIC50 (Cryptococcus neoformans [22]) | MIC80 (Cryptococcus neoformans [22]) | MIC50 (Cryptococcus neoformans [23]) | MIC80 (Cryptococcus neoformans [23]) | MIC50 (Cryptococcus neoformans [24]) | MIC80 (Cryptococcus neoformans [24]) | MFC (Cryptococcus neoformans [25]) | MIC80 (Cryptococcus neoformans [25]) | MIC (Cryptococcus neoformans [25]; read-out: MIC100)
21.5%: inhibition at 7.81 µg/mL (Candida albicans [12])
2.53%: inhibition at 15.62 µg/mL (Cryptococcus neoformans [7])
62%: inhibition at 15.62 µg/mL (Candida albicans [9])
4.92%: inhibition at 3.9 µg/mL (Candida albicans [13])
74.3%: inhibition at 125 µg/mL (Cryptococcus neoformans [2])
